# According to ChEMBL document CHEMBL1123433, “Synthesis of anthraquinonyl glucosaminosides and studies on the influence of aglycone hydroxyl substitution on superoxide generation, DNA binding, and antimicrobial properties” (J Med Chem, 1986):
# What was measured:
# Type in all cases: functional
# [1] = tested on: Staphylococcus aureus; experiment: Compound was tested for antibacterial activity against Staphylococcus aureus ATCC 25923
# Method in brief: (§1)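 MICs were found by agar dilution. Test compounds were dissolved in water or in dimethyl sulfoxide, and the mixture was added to the agar before it set.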
# [2] = tested on: Bacillus subtilis; experiment: Compound was tested for antibacterial activity against Bacillus subtilis ATCC E6051; method in brief: as §1
# [3] = tested on: Bacillus cereus; experiment: Compound was tested for antibacterial activity against Bacillus cereus WSU-60; method in brief: as §1
# [4] = tested on: Staphylococcus epidermidis; experiment: Compound was tested for antibacterial activity against Staph. epidermidis ATCC 12228; method in brief: as §1
# [5] = tested on: Streptococcus pyogenes; experiment: Compound was tested for antibacterial activity against Strep. pyogenes ATCC 19615; method in brief: as §1
# [6] = tested on: Staphylococcus aureus; experiment: Compound was tested for antibacterial activity against Staphylococcus aureus WSU-196E; method in brief: as §1
# [7] = tested on: Corynebacterium diphtheriae; experiment: Compound was tested for antibacterial activity against Corynebacterium diphtheria WSU; method in brief: as §1
# [8] = tested on: Staphylococcus aureus; experiment: Compound was tested for antibacterial activity against Staphylococcus aureus ATCC 9144; method in brief: as §1
# [9] = species on record: Rattus norvegicus; experiment: Compound was tested for effect of glycoside on superoxide production in rat heart sarcosomes; set-up: unit not given here
# Method in brief: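 Male Sprague-Dawley rat ventricles were homogenized in 100 mM KCl, 5 mM histidine, pH 7.3. The microsomal (sarcosomal) pellet was taken at 100000g and resuspended in 0.15 M K3PO4, 1 mM EDTA, pH 7.4. Sarcosomes came from six rats prepared concurrently. Each 1 mL reaction held acetylated cytochrome c (38-53 nmol), 300-500 µg protein and 0.1 mM compound. NADPH started the reaction. A550 rise was followed at 37 °C and reported as mean ± SEM, N = 3, with an F test.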
SMILES,MIC [1] [µg/mL],MIC [2] [µg/mL],MIC [3] [µg/mL],MIC [4] [µg/mL],MIC [5] [µg/mL],MIC [6] [µg/mL],MIC [7] [µg/mL],MIC [8] [µg/mL],Activity [9]
COc1cccc2c1C(=O)c1c(O)c3c(c(O)c1C2=O)C[C@@](O)(C(C)=O)C[C@@H]3O[C@H]1C[C@H](N)[C@H](O)[C@H](C)O1 [DAUNORUBICIN],20,< 5,< 5,< 5,< 5,< 5,< 5,< 5,2.76
NC1C(OCc2cc(O)c3c(c2)C(=O)c2cccc(O)c2C3=O)OC(O)C(O)C1O (configuration not stated),> 200,> 200,200,20,10,> 200,100,50,10.1
NC1C(OCc2cc(O)c3c(c2O)C(=O)c2ccccc2C3=O)OC(O)C(O)C1O (configuration not stated),100,50,50,20,10,> 200,100,50,12.8
NC1C(OCc2ccc3c(c2O)C(=O)c2ccccc2C3=O)OC(O)C(O)C1O (configuration not stated),200,50,100,20,20,200,100,200,5.49
NC1C(OCc2ccc3c(c2O)C(=O)c2c(O)cccc2C3=O)OC(O)C(O)C1O (configuration not stated),100,50,50,50,50,200,50,200,10.5
NC1C(OCc2ccc3c(c2)C(=O)c2ccccc2C3=O)OC(O)C(O)C1O (configuration not stated),> 200,> 200,> 200,200,100,> 200,> 200,> 200,2.31
COc1cccc2c1C(=O)c1c(O)c3c(c(O)c1C2=O)C[C@@](O)(C(=O)CO)C[C@@H]3O[C@H]1C[C@H](N)[C@H](O)[C@H](C)O1 [DOXORUBICIN],200,20,10,< 5,< 5,10,20,20,
